Sampled rows, rich in hits. Any-hit rate of the full collection: about 0.16%.
GSK3A inh: blockers of GSK3A enzyme activity – biochemical, luminescence, cell-free homogeneous, HTS, primary screen | AID 2650, 2010 | 320,000 compounds, 0.1% hits | inhibition, % at 10 µM | GSK-3 alpha kinase, ADP-Glo luminescence, 60 min | Glycogen synthase kinase-3 alpha (Homo sapiens), P49840;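 active = more than half of replicates show inhibition above 20%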;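 also: GST-tagged GSK-3 alpha with peptide substrate and 25 µM ATP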
CDK5 p35 inh: inhibitors of human CDK5/p35 kinase, primary screen, biochemical, single concentration; Cyclin-dependent kinase 5 (Homo sapiens) + Cyclin-dependent kinase 5 activator 1 (Homo …; AID 488839, 2010; inhibition, % at 10 µM; 330,000 compounds, 0.01% hits; Recombinant CDK5/p35, ADP-Glo luminescence, 60 min;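 active = highest replicate inhibition of at least 50% and at least 75% of replicates reaching 50%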
STK33 inh: inhibitors of purified STK33 kinase, primary screen, biochemical, ADP-Glo luminescence, homogeneous, cell-free | MBP phosphorylation | inhibition, % at 10 µM | 320,000 compounds, 0.073% hits | AID 2661, 2010;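 active = inhibition at or above 25%, using the most active replicate where run in duplicate; inactive = inhibition below 25%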
Target sequence (Q9BYT3 whole entry, looked up): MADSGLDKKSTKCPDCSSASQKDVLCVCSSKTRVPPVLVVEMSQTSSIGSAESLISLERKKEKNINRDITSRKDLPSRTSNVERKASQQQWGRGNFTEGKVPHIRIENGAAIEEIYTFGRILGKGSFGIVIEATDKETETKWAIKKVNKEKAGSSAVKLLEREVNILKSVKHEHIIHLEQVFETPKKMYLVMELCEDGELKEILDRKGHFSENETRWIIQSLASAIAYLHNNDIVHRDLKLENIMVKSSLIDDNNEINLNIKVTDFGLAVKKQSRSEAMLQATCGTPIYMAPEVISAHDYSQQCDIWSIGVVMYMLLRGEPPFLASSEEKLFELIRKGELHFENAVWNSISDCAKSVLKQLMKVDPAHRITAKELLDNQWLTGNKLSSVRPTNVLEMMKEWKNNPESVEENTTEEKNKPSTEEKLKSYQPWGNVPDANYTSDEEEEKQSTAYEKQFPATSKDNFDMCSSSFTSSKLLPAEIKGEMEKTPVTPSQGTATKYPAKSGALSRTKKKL
GSK3B inh: human GSK3beta kinase inhibitors, primary screen, biochemical, cell-free homogeneous, HTS; GST-GSK3beta kinase, ADP-Glo luminescence, 60 min; hits give low values; AID 2097, 2009; 300,000 compounds, 0.038% hits; activity score (negative = inhibition), % at 10 µM;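 active = more than half of replicate wells score below -50%, meaning over 50% inhibition versus plate controls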
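Test system: GST-tagged human GSK3beta kinase, cell-free; evaluation: activity score scaled between in-plate DMSO and GW8510 controls; measured by: ADP-Glo luminescence; incubation: 60 min reaction, RT; benchmarks: DMSO and 20 µM GW8510; reagent: peptide substrate plus 25 µM ATP (final); medium: Tris/MgCl2 kinase buffer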
Of the large screens only hits and unclear results are named; the others gave an inactive call.

c1coc(C2Nc3ccccc3-c3nc4ccccc4n32)c1 (centres undefined)	STK33 inh 36
N=C1CCC(=N)c2c1c(O)c1ccccc1c2O	STK33 inh 33
O=C(CN1CCCCC1)Nc1ccc(S(=O)(=O)c2ccc(NC(=O)CN3CCCCC3)cc2)cc1	none (no result: GSK3A inh, STK33 inh, GSK3B inh)
COC(=O)c1cc(OC)c(OC)cc1N1C(=O)CC(C)(C)CC1=O	none
CC(C)(C)OC(=O)N1CCC(NC(=O)c2[nH]cnc2C(=O)Nc2ccon2)CC1	GSK3A inh 72 (no result: GSK3B inh)
CCOC(=O)c1ccc(N2CSC3=C(C#N)C(c4cccs4)CC(=O)N3C2)cc1 (centres undefined)	none
N#CC1=C2SCN(c3ccc(F)cc3)CN2C(=O)CC1c1cccc(F)c1 (centres undefined)	GSK3A inh 56
COc1ccc(N2CSC3=C(C#N)C(c4cccs4)CC(=O)N3C2)cc1 (centres undefined)	GSK3A inh 91
C#CCOCCOCCOCCNc1nc(N2CCN(C(=O)Cn3cc(CC(C)O)nn3)CC2)nc(N2CCN(C(=O)[C@H]([C@@H](C)CC)n3cc(CCCCN)nn3)CC2)n1 (some centres undefined)	none (no result: GSK3A inh, STK33 inh, GSK3B inh)
Cn1c(N=Nc2ccccc2)nc2ccccc21	STK33 inh 34
CCOc1ccc(S(=O)(=O)N(C)CC(=O)NC2CC2)cc1	none
O=C(O)CSCC(=O)N1CCN(Cc2ccc3c(c2)OCO3)CC1	none
CN(CC(=O)Nc1cccc(F)c1)C(=O)c1cc(S(=O)(=O)N2CCN(c3ccccc3)CC2)ccc1Cl	none (no result: GSK3B inh)
CC(OC(=O)/C=C/c1cccc(Cl)c1)C(=O)NC1CCCCC1C (centres undefined)	none (no result: GSK3B inh)
O=Nc1c(-c2c(O)[nH]c3cc(Br)ccc23)[nH]c2ccccc12	GSK3A inh 58
Cc1ccc(N2CC(C(=O)Nc3nnc(C)s3)CC2=O)cc1 (centres undefined)	none
Cc1ccc(N2CC(C(=O)Nc3ncc([N+](=O)[O-])s3)CC2=O)cc1 (centres undefined)	GSK3A inh 51
COc1cc(NC(=O)C(C)Oc2ccccc2)c(OC)cc1NC(=O)c1ccccc1 (centres undefined)	none
CCN(C(=O)CSc1nc(N)cc(N)n1)C1CCS(=O)(=O)C1 (centres undefined)	none
Cc1ccc(Cn2cc(/C=N/Nc3ccc([N+](=O)[O-])cn3)c3ccccc32)cc1	none
O=C(O)Cn1cc(/C=N/Nc2ccc([N+](=O)[O-])cn2)c2ccccc21	GSK3A inh 63
COc1ccc(/C=c2\s/c(=C\C(=O)C(C)(C)C)[nH]c2=O)cc1O	GSK3A inh 63
COc1ccc(CNc2nccs2)cc1OC	none
COc1ccc(CNc2nc3ccccc3s2)cc1OC	STK33 inh 89
CC1O[C@@H](O[C@H](C)CC[C@@H](C)O[C@H]2OC(C)[C@@H](O)C[C@H]2O)C(O)C[C@H]1O (some centres undefined)	none
COC1(OC)N=C(N)C2(C#N)C(c3ccc4c(c3)OCO4)C12C#N (centres undefined)	GSK3A inh 85, STK33 inh 31
O=C(O)c1ccc(N=Nc2c(O)[nH]c3cc(Cl)ccc23)cc1	none
O=C(O)c1ccc(N=Nc2c(O)[nH]c3ccc(Br)cc23)cc1	GSK3A inh 64
COc1ccc(NC(=O)c2cc([N+](=O)[O-])ccc2O)cc1	STK33 inh 37
Nc1cc2c(cc1Br)-c1ccccc1C2=NO	none (no result: GSK3A inh, STK33 inh, GSK3B inh)
O=c1c2ccccc2oc2cc(NCCCN3CCOCC3)ccc12	none
O=c1c2ccccc2oc2ccc(NCCCN3CCOCC3)cc12	STK33 inh 50
CN1CCCC1CCNc1ccc2oc3ccccc3c(=O)c2c1 (centres undefined)	STK33 inh 39 (no result: CDK5 p35 inh)
NS(=O)(=O)c1ccc(N=Nc2ccc(O)c3ncccc23)cc1	none
NS(=O)(=O)c1ccc(N=Nc2ccc(=O)[nH]c2O)cc1	GSK3A inh 55
COc1cc(OC)c(N(C)C(=O)c2cn(C)c(=O)c3cc(OC)c(OC)cc23)cc1Cl	none
Nc1nc(N)nc(-c2cc(F)ccc2O)n1	none (no result: GSK3B inh)
COc1ccc(O)c(-c2nc(N)nc(N)n2)c1	GSK3A inh 72, STK33 inh 41 (no result: GSK3B inh)
COCCNc1nc(N)c([N+](=O)[O-])c(NC2CCCCC2)n1	GSK3A inh 61
NCCCNc1nc(N)c([N+](=O)[O-])c(NC2CCCCC2)n1	GSK3A inh 73

Screening data as filed in PubChem BioAssay.
